How the values were obtained:
Candida albicans [1] = experiment: Growth inhibition of Candida albicans ATCC 95020 at 0.2 to 25 mg/L; assay type: functional
Method in brief: (§1)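 Agar-well diffusion bioassay. Overnight YPD culture at 35°C was diluted to 1.5 x 10^7 CFU/ml inoculum. Agar contained yeast nitrogen base, glucose and phosphate buffer pH 5.5. Wells held 25 µl spiked plasma standards (8 points, 0.2–25 mg/liter). Plates stood 2 h at 4°C for diffusion, then 14 h at 35°C. Inhibition zones: four diameters by caliper.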

Kluyveromyces marxianus = experiment: Growth inhibition of Candida kefyr B11501 at 0.2 to 25 mg/L; assay type: functional; method in brief: as §1
Candida albicans [2] = experiment: Growth inhibition of Candida albicans mutant DSY2621 at 0.2 to 25 mg/L; assay type: functional; method in brief: as §1
[3] = Cmax in leukemic patient with pulmonary aspergillosis at 200 mg twice daily, po on day 7; assay type: ADME, organism-based; parameters: dose 200 mg, route oral; settings: human, in vivo
Method in brief: (§2)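 Patients' citrated blood drawn just before and 2, 4, 6 and 12 h after a dose on days 2, 7 and 14 of therapy. Plasma was analysed by HPLC: acetonitrile precipitation, C18 column, UV detection at 255 nm. AUC over the 0–12 h dosing interval used the linear trapezoidal rule during rise and the log trapezoidal rule during decay. Cmax and trough were summarised descriptively.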

[4] = AUC in leukemic patient with pulmonary aspergillosis at 200 mg twice daily, po on day 7; assay type: ADME, organism-based; settings: human, plasma; method in brief: as §2
Homo sapiens [5] = experiment: Trough concentration in leukemic patient with pulmonary aspergillosis at 200 mg twice daily, po on day 7; assay type: ADME, organism-based; settings: in vivo; method in brief: as §2
[6] = Cmax in leukemic patient with pulmonary aspergillosis at 200 mg twice daily, po on day 14; assay type: ADME, organism-based; parameters: dose 200 mg, route oral; settings: human, in vivo; method in brief: as §2
[7] = AUC in leukemic patient with pulmonary aspergillosis at 200 mg twice daily, po on day 14; assay type: ADME, organism-based; settings: human, plasma; method in brief: as §2
Homo sapiens [8] = experiment: Trough concentration in leukemic patient with pulmonary aspergillosis at 200 mg twice daily, po on day 14; assay type: ADME, organism-based; settings: in vivo; method in brief: as §2
[9] = AUC in leukemic neutropenic patient with pulmonary aspergillosis at 300 mg twice daily, po on day 1; assay type: ADME, organism-based; settings: human, plasma
[10] = AUC in leukemic neutropenic patient with pulmonary aspergillosis at 300 mg twice daily, po on day 7; assay type: ADME, organism-based; settings: human, plasma; method in brief: as §2
Homo sapiens [11] = experiment: Trough level in leukemic neutropenic patient with pulmonary aspergillosis at 300 mg twice daily, po; assay type: ADME, organism-based; settings: in vivo; method in brief: as §2
[12] = Cmax in patient with invasive mycoses on day 1; assay type: ADME, organism-based; settings: human, in vivo
Homo sapiens [13] = organism: Homo sapiens; experiment: Trough level in patient with invasive mycoses on day 1; assay type: ADME, organism-based; settings: in vivo
[14] = Cmax in leukemic neutropenic patient with pulmonary aspergillosis at 300 mg twice daily, po; assay type: ADME, organism-based; parameters: dose 300 mg, route oral; settings: human, in vivo; method in brief: as §2

Structure (SMILES): C[C@@H](c1ncncc1F)[C@](O)(Cn1cncn1)c1ccc(F)cc1F [VORICONAZOLE]
- Inhibition (Candida albicans [1]): 21 mm
- Inhibition (Kluyveromyces marxianus): 23 mm
- Inhibition (Candida albicans [2]): 17 mm
- Cmax [3]: 1900 ng/mL
- AUC [4]: 12900 ng·h/mL
- Cmin (Homo sapiens [5]): 500 ng/mL
- Cmax [6]: 300 ng/mL
- AUC [7]: 2900 ng·h/mL
- Cmin (Homo sapiens [8]): 200 ng/mL
- AUC [9]: 43000 ng·h/mL
- AUC [10]: 40500 ng·h/mL
- Cmin (Homo sapiens [11]): 2600 ng/mL
- Cmax [12]: 6000 ng/mL
- Cmin (Homo sapiens [13]): 3000 ng/mL
- Cmax [14]: 4300 ng/mL

Source: ChEMBL document CHEMBL1142163 (Antimicrob Agents Chemother, 2007)
